According to ChEMBL document CHEMBL1123538, “Inhibitors of human purine nucleoside phosphorylase. Synthesis, purine nucleoside phosphorylase inhibition, and T-cell cytotoxicity of 2,5-diaminothiazolo[5,4-d]pyrimidin-7(6H)-one and 2,5-diaminothiazolo[4,5-d]pyrimidin-7(6H)-one. Two thio isosteres of 8-aminoguanine” (J Med Chem, 1986):

Legend:
Homo sapiens [1] = species: Homo sapiens; assay: Cytotoxicity was evaluated against human MGL-8 B -lymphoblasts (Presence of 10 uM 2'-deoxyguanosine (W/GdR)); type: functional; settings: MGL8
Procedure, shortened: (§1)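 Cell growth measured as [3H]thymidine uptake. Lines kept in RPMI 1640 with 10% heat-inactivated fetal calf serum, L-glutamine and penicillin-streptomycin; assay run in RPMI 1640 plus 10% heat-inactivated horse serum.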

Homo sapiens [2] = species: Homo sapiens; assay: Cytotoxicity was evaluated against human MGL-8 B -lymphoblasts (absence of 10 uM 2'-deoxyguanosine (Wo/GdR)); type: functional; settings: MGL8; procedure, shortened: as §1
MOLT-4 [3] = assay: Cytotoxicity was evaluated against human MOLT-4 T-lymphoblasts (absence of 10 uM 2'-deoxyguanosine (Wo/GdR)); type: functional, cell-based; procedure, shortened: as §1
MOLT-4 [4] = assay: Cytotoxicity was evaluated against human MOLT-4 T-lymphoblasts (presence of 10 uM 2'-deoxyguanosine (W/GdR)); type: functional, cell-based; procedure, shortened: as §1
[5] = target: T1, Purine nucleoside phosphorylase (Homo sapiens, UniProt P00491); assay: Compound was evaluated for 50% inhibition of purine nucleoside phosphorylase activity by was measured by the conversion of [8-14C]-inosine to [8-14C]-hypoxanthine; type: functional
T1 sequence (P00491 whole entry): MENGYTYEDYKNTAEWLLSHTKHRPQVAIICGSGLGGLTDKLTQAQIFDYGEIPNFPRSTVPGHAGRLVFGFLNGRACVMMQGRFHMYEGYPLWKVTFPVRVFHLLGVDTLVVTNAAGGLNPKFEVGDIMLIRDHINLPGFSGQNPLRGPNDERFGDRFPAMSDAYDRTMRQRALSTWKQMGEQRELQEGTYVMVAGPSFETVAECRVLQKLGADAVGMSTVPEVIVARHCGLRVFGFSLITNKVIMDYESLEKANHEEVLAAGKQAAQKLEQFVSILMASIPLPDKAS

| IC50 [5] [µM] | Structure (SMILES) | IC50 (Homo sapiens [1]) [µM] | IC50 (Homo sapiens [2]) [µM] | IC50 (MOLT-4 [3]) [µM] | IC50 (MOLT-4 [4]) [µM] |
| --- | --- | --- | --- | --- | --- |
| – | Nc1nc(O)c2nc(N)n([C@@H]3O[C@H](CO)[C@@H](O)[C@H]3O)c2n1 | > 500 | > 500 | ~500 | 3.25 |
| 142 | Nc1nc2sc(N)nc2c(=O)[nH]1 | > 50 | > 50 | > 50 | > 50 |
| ~330 | Nc1nc2nc(N)sc2c(=O)[nH]1 | > 50 | > 50 | > 50 | > 50 |
| 1.55 | Nc1nc2[nH]c(N)nc2c(=O)[nH]1 [8-AMINOGUANINE] | > 500 | > 500 | ~400 | 2.35 |
